Assay results: ChEMBL document CHEMBL4689842, “EUbOPEN Chemogenomics Library wave 1” (2021)

System: U2OS
Test: Multiplex assay against U2OS
Assay type: toxicity, cell-based
Settings: human
In short: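 Live cells carried four stains from seeding: Hoechst33342, BioTracker Green Microtubule Cytoskeleton Dye, MitoTracker Red and Annexin V Alexa Fluor 680. They were imaged on a CQ1 microscope at 37°C and 5% CO2 after compound addition. Using CellPathfinder machine-learning gating, cells were split into Hoechst high-intensity objects or normal cells, normal cells into healthy, pyknosed or fragmented nuclei, and pyknosed cells into mitotic or apoptotic; tubulin, mitochondrial-mass and membrane-permeability phenotypes are per cents of healthy-nucleus cells.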

[1] = 12 h, 1 µM, compound concentration 1 uM, replicate 1
[2] = 12 h, 1 µM, compound concentration 1 uM, replicate 2
[3] = 12 h, 10 µM, compound concentration 10 uM, replicate 1
[4] = 12 h, 10 µM, compound concentration 10 uM, replicate 2
[5] = 24 h, 1 µM, compound concentration 1 uM, replicate 1
[6] = 24 h, 1 µM, compound concentration 1 uM, replicate 2
[7] = 24 h, 10 µM, compound concentration 10 uM, replicate 1
[8] = 24 h, 10 µM, compound concentration 10 uM, replicate 2
[9] = 48 h, 1 µM, compound concentration 1 uM, replicate 1
[10] = 48 h, 1 µM, compound concentration 1 uM, replicate 2
[11] = 48 h, 10 µM, compound concentration 10 uM, replicate 1
[12] = 48 h, 10 µM, compound concentration 10 uM, replicate 2

OC1(c2ccc(Cl)cc2)CCN(Cc2c[nH]c3ccccc23)CC1
Population Apoptotic (%) [1]: 64% | Population Fragmented Nuclei (%) [1]: 10% | Population Healthy Nuclei (%) [1]: 80% | Population Hoechst High Intensity Objects (%) [1]: 9% | Population Mitochondria Different-Phenotype (%) [1]: 15% | Population Mitotic Cells (%) [1]: 35% | Population Normal (%) [1]: 90% | Population Tubulin-Different-Phenotype (%) [1]: 11% | Total Cell Count [1]: 115 | Population Apoptotic (%) [2]: 0% | Population Fragmented Nuclei (%) [2]: 13% | Population Healthy Nuclei (%) [2]: 77% | Population Hoechst High Intensity Objects (%) [2]: 10% | Population Membrane Permeable-Phenotype (%) [2]: 3% | Population Mitochondria Different-Phenotype (%) [2]: 13% | Population Mitotic Cells (%) [2]: 100% | Population Normal (%) [2]: 89% | Population Pyknosed Nuclei (%) [2]: 9% | Population Tubulin-Different-Phenotype (%) [2]: 9% | Total Cell Count [2]: 78 | Population Apoptotic (%) [3]: 52% | Population Fragmented Nuclei (%) [3]: 15% | Population Healthy Nuclei (%) [3]: 35% | Population Hoechst High Intensity Objects (%) [3]: 5% | Population Membrane Permeable-Phenotype (%) [3]: 10% | Population Mitochondria Different-Phenotype (%) [3]: 92% | Population Mitotic Cells (%) [3]: 47% | Population Normal (%) [3]: 94% | Population Pyknosed Nuclei (%) [3]: 48% | Population Tubulin-Different-Phenotype (%) [3]: 84% | Total Cell Count [3]: 165 | Population Apoptotic (%) [4]: 42% | Population Fragmented Nuclei (%) [4]: 13% | Population Healthy Nuclei (%) [4]: 38% | Population Hoechst High Intensity Objects (%) [4]: 3% | Population Membrane Permeable-Phenotype (%) [4]: 4% | Population Mitochondria Different-Phenotype (%) [4]: 95% | Population Mitotic Cells (%) [4]: 57% | Population Normal (%) [4]: 96% | Population Pyknosed Nuclei (%) [4]: 47% | Population Tubulin-Different-Phenotype (%) [4]: 60% | Total Cell Count [4]: 74 | Population Apoptotic (%) [5]: 50% | Population Fragmented Nuclei (%) [5]: 7% | Population Healthy Nuclei (%) [5]: 82% | Population Hoechst High Intensity Objects (%) [5]: 4% | Population Membrane Permeable-Phenotype (%) [5]: 3% | Population Mitochondria Different-Phenotype (%) [5]: 6% | Population Mitotic Cells (%) [5]: 50% | Population Normal (%) [5]: 95% | Population Pyknosed Nuclei (%) [5]: 9% | Population Tubulin-Different-Phenotype (%) [5]: 10% | Total Cell Count [5]: 119 | Population Apoptotic (%) [6]: 20% | Population Fragmented Nuclei (%) [6]: 5% | Population Healthy Nuclei (%) [6]: 88% | Population Hoechst High Intensity Objects (%) [6]: 8% | Population Membrane Permeable-Phenotype (%) [6]: 4% | Population Mitochondria Different-Phenotype (%) [6]: 13% | Population Mitotic Cells (%) [6]: 80% | Population Normal (%) [6]: 91% | Population Pyknosed Nuclei (%) [6]: 6% | Population Tubulin-Different-Phenotype (%) [6]: 8% | Total Cell Count [6]: 77 | Population Apoptotic (%) [7]: 61% | Population Fragmented Nuclei (%) [7]: 20% | Population Healthy Nuclei (%) [7]: 22% | Population Hoechst High Intensity Objects (%) [7]: 9% | Population Membrane Permeable-Phenotype (%) [7]: 20% | Population Mitochondria Different-Phenotype (%) [7]: 79% | Population Mitotic Cells (%) [7]: 38% | Population Normal (%) [7]: 90% | Population Pyknosed Nuclei (%) [7]: 56% | Population Tubulin-Different-Phenotype (%) [7]: 50% | Total Cell Count [7]: 197 | Population Apoptotic (%) [8]: 66% | Population Fragmented Nuclei (%) [8]: 21% | Population Healthy Nuclei (%) [8]: 27% | Population Hoechst High Intensity Objects (%) [8]: 5% | Population Membrane Permeable-Phenotype (%) [8]: 5% | Population Mitochondria Different-Phenotype (%) [8]: 94% | Population Mitotic Cells (%) [8]: 33% | Population Normal (%) [8]: 94% | Population Pyknosed Nuclei (%) [8]: 51% | Population Tubulin-Different-Phenotype (%) [8]: 52% | Total Cell Count [8]: 85 | Population Apoptotic (%) [9]: 23% | Population Healthy Nuclei (%) [9]: 83% | Population Mitochondria Different-Phenotype (%) [9]: 11% | Population Mitotic Cells (%) [9]: 76% | Population Pyknosed Nuclei (%) [9]: 9% | Population Tubulin-Different-Phenotype (%) [9]: 8% | Total Cell Count [9]: 132 | Population Apoptotic (%) [10]: 41% | Population Fragmented Nuclei (%) [10]: 7% | Population Healthy Nuclei (%) [10]: 81% | Population Hoechst High Intensity Objects (%) [10]: 3% | Population Membrane Permeable-Phenotype (%) [10]: 3% | Population Mitochondria Different-Phenotype (%) [10]: 17% | Population Mitotic Cells (%) [10]: 58% | Population Normal (%) [10]: 96% | Population Pyknosed Nuclei (%) [10]: 11% | Population Tubulin-Different-Phenotype (%) [10]: 16% | Total Cell Count [10]: 85 | Population Apoptotic (%) [11]: 79% | Population Fragmented Nuclei (%) [11]: 37% | Population Healthy Nuclei (%) [11]: 6% | Population Hoechst High Intensity Objects (%) [11]: 12% | Population Membrane Permeable-Phenotype (%) [11]: 25% | Population Mitochondria Different-Phenotype (%) [11]: 87% | Population Mitotic Cells (%) [11]: 20% | Population Normal (%) [11]: 88% | Population Pyknosed Nuclei (%) [11]: 56% | Population Tubulin-Different-Phenotype (%) [11]: 62% | Total Cell Count [11]: 282 | Population Apoptotic (%) [12]: 70% | Population Fragmented Nuclei (%) [12]: 32% | Population Healthy Nuclei (%) [12]: 12% | Population Hoechst High Intensity Objects (%) [12]: 8% | Population Membrane Permeable-Phenotype (%) [12]: 75% | Population Mitochondria Different-Phenotype (%) [12]: 75% | Population Mitotic Cells (%) [12]: 29% | Population Normal (%) [12]: 91% | Population Pyknosed Nuclei (%) [12]: 54% | Population Tubulin-Different-Phenotype (%) [12]: 50% | Total Cell Count [12]: 111
